Series [1] has as its system Mus musculus. Description: Optimal activity expressed as percentage treated to that of control was measured in vivo against P-388 leukemia cells. The class given is functional. The essentials:
(§1)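 In vivo P-388 lymphocytic leukemia (PS) assay run by National Cancer Institute contractors under standard protocols. Compounds were dosed over a range in mg/kg, and activity is reported as % T/C (treated vs control). The optimal dose and the lowest toxic dose were taken from the dose series, and a therapeutic index was tabulated from them.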

For series [2], the system named is P388. In words: Antileukemic activity against P-388 leukemia cells was measured at given dose range. The class given is functional, Mus musculus. The method in brief:
as §1

The nature of series [3]: Therapeutic index was measured on P-388 leukemia cells. Conditions: mouse, read-out: Therapeutic index. The method in brief:
as §1

For series [4], the system named is P388. Description: Lowest toxicity was observed at this dose against P-388 leukemia cells. The class given is functional, Mus musculus. The method in brief:
as §1

Series [5] deals with P388. In words: This is the dose at which optimal activity was observed against P-388 leukemia cells. In kind it is functional, Mus musculus. The method in brief: as §1
Series [6] can be described thus: Therapeutic index was measured on P-388 leukemia cells against P-388 leukemia cells. In kind it is organism-based. Conditions: mouse, read-out: Therapeutic index. The method in brief: as §1
Series [7] is described as follows: In vitro cytotoxicity of compound was tested against 9KB cells. In kind it is functional. Conditions: Homo sapiens, read-out: ED50 (the source's name). The method in brief:
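Cytotoxicity against KB (9KB) cells was run in vitro at Research Triangle Institute under standard protocols. Potency is expressed as ED50 in μg/mL.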

Series [8] has as its system Mus musculus. Description: Optimal activity expressed as percentage treated to that of control was measured in vivo against P-388 leukemia cells; NA means inactive. In kind it is functional, organism-based. The essentials: as §1
Series [9] in a line: Therapeutic index was measured on P-388 leukemia cells. Conditions: mouse, read-out: Therapeutic index. The essentials: as §1

10 compounds from ChEMBL document CHEMBL1121610, “Plant antitumor agents. 18. Synthesis and biological activity of camptothecin analogues” (J Med Chem, 1980) can be followed below.

Values after ≈ are worked out from the molar mass of the structure shown. Active and inactive are the calls of the source. The calls are words filed in the database; no cut-off is given here.

`CC[C@@]1(O)C(=O)OCc2c1cc1n(c2=O)Cc2cc3ccccc3nc2-1` [CAMPTOTHECIN] displayed a T/C in the series with Mus musculus [1] of 197%. The Dose range in the series on P388 [2] worked out at 8 mg/kg. Also, the selectivity ratio in [3] came out at 8. Besides, the results for the Dose with P388 [4] and in the series on P388 [5] were 8 mg/kg and 4 mg/kg, respectively.
Turning to `CCN(CC)CCOc1ccc2nc3c(cc2c1)Cn1c-3cc2c(c1=O)COC(=O)[C@]2(O)CC.Cl`, the T/C in the series with Mus musculus [1] is on record as 234%. Further, the Dose range in the series with P388 [2] is 32 mg/kg. The selectivity ratio in [6] was determined as 16. The EC50 in series [7] is more than 1 µg/mL. The compound further came in with a Dose in the series with P388 [5] of 32 mg/kg.
In the series with P388 [2], `CC[C@@]1(O)C(=O)OCc2c1cc1n(c2=O)Cc2cc3cc(OCC(=O)[O-])ccc3nc2-1.[Na+]` yielded a Dose range of 32 mg/kg. For the same compound, in series [7], the EC50 is more than 1 µg/mL. Moreover, the T/C result with Mus musculus [8] was “inactive”.
In the series on Mus musculus [1], `CCCC1(O)C(=O)OCc2c1cc1n(c2=O)Cc2cc3cccnc3nc2-1` (stereo unspecified) returned a T/C of 175%. Also, in the series on P388 [2], the Dose range worked out at 32 mg/kg. The selectivity ratio in series [6] is 2. The Dose in the series on P388 [5] is 32 mg/kg.
For the compound `CC[C@@]1(O)C(=O)OCc2c1cc1n(c2=O)Cc2cc3cc(O)ccc3nc2-1` [HYDROXYCAMPTOTHECIN], in the series on Mus musculus [1], the T/C came out at 314%. In addition, the Dose range in the series with P388 [2] stood at 8 mg/kg. Further, the results for the Dose in the series with P388 [4] and in the series on P388 [5] were 8 mg/kg and 4 mg/kg, respectively. The selectivity ratio in series [9] came to 8. For the same compound, the EC50 in series [7] came to 0.02 µg/mL (≈ 0.0549 µM).
For `CC[C@@](O)(C(=O)[O-])c1cc2n(c(=O)c1CO)Cc1cc3ccccc3nc1-2.[Na+]`, the T/C in the series on Mus musculus [1] worked out at 212%. Further, the Dose range in the series with P388 [2] was 8 mg/kg. For the same compound, the Dose came to 80 mg/kg in the series with P388 [4] and 40 mg/kg in the series on P388 [5]. Besides, the selectivity ratio in [9] was found to be 4.
`CCC1(O)C(=O)OCc2c1cc1n(c2=O)Cc2cc3cc4ccccc4cc3nc2-1` (stereo unspecified) had a T/C in the series on Mus musculus [1] of 198%. In the series on P388 [2], this compound returned a Dose range of 32 mg/kg. Also, the selectivity ratio in series [6] was found to be 4. In addition, the EC50 in [7] was determined as 0.2 µg/mL (≈ 0.502 µM). The same compound came in with a Dose in the series on P388 [5] of 16 mg/kg.
Regarding `COCCC1(O)C(=O)OCc2c1cc1n(c2=O)Cc2cc3ccccc3nc2-1` (stereo unspecified), the T/C in the series with Mus musculus [1] was 160%. For the same compound, the Dose range in the series with P388 [2] was determined as 8 mg/kg. Besides, the figures for the Dose with P388 [4] and with P388 [5] were 8 mg/kg and 4 mg/kg, respectively. The selectivity ratio in series [9] worked out at 2. For the same compound, the EC50 in series [7] amounted to 0.2 µg/mL (≈ 0.529 µM).
`CC[C@@]1(O)C(=O)OCc2c1cc1n(c2=O)Cc2cc3cc(OC)ccc3nc2-1` registered a T/C with Mus musculus [1] of 145%. In addition, the Dose range with P388 [2] stood at 4 mg/kg. In addition, the Dose was 1 mg/kg with P388 [4] and 0.5 mg/kg with P388 [5]. For the same compound, the selectivity ratio in [9] worked out at 1. Also, the EC50 in [7] turned out to be 0.02 µg/mL (≈ 0.0529 µM).
In the case of `CCC1(O)C(=O)OCc2c1cc1n(c2=O)Cc2cc3ccccc3nc2-1` (stereo unspecified), the T/C in the series with Mus musculus [1] came to 222%. The compound further displayed a Dose range in the series with P388 [2] of 16 mg/kg. In addition, the results for the Dose in the series with P388 [4] and in the series on P388 [5] were 16 mg/kg and 8 mg/kg, respectively. Moreover, in series [9], the selectivity ratio was found to be 8. Further, the EC50 in [7] amounted to 0.1 µg/mL (≈ 0.287 µM).
